The source made the active and inactive calls. The rule behind the calls is not given here.
Experiments:
[1] = Metabolic stability in human liver microsomes assessed as compound remaining at 0.5 uM incubated for 10 mins in presence of NADPH by UV absorbance based assay; type: ADME, Microsome; settings: read-out: Stability
[2] = target: Voltage-gated inwardly rectifying potassium channel KCNH2 (Homo sapiens, UniProt Q12809); experiment: Inhibition of hERG; type: toxicity
Mus musculus = experiment: Immunostimulatory activity in nontumor bearing Balb/C mouse assessed as increase in IFNalpha production in serum at 0.5 to 1 mg/kg, iv measured after 2 hrs by ELISA; type: functional, organism-based; settings: dose 0.5-1 mg/kg
In short: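 Nontumor-bearing female Balb/C mice received a single 1 mg/kg dose. Serum IFNα was measured 2 h after administration, with N = 9 mice per group.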

[3] = Half life in nontumor bearing Balb/C mouse at 0.5 mg/kg; type: ADME, organism-based; settings: in vivo
[4] = Clearance in nontumor bearing Balb/C mouse at 0.5 mg/kg; type: ADME, organism-based; settings: in vivo
CT26 [5] = experiment: Antitumor activity against syngeneic mouse CT26 cells implanted in ip dosed Balb/cAnNHsd mouse assessed as tumor growth delay administered once a week for 4 weeks in presence of aPD1 antibody and measured twice weekly by digital caliper analysis; type: functional, organism-based; settings: dose 0.5-2.5 mg/kg
In short: (§1)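 Syngeneic CT-26 tumors in mice. The TLR7 agonist was given at 0.5 or 2.5 mg/kg weekly for 4 doses (QWx4). It was combined with anti-PD1 antibody at 10 mg/kg IP, every 4 days for 7 doses (Q4Dx7). Tumor growth was followed, including 27 days after compound dosing stopped.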

CT26 [6] = experiment: Antitumor activity against syngeneic mouse CT26 cells implanted in Balb/cAnNHsd mouse assessed as complete tumor regression with no relapse at 2.5 mg/kg, ip administered once a week for 4 weeks in presence of aPD1 antibody and measured twice weekly by digital caliper analysis; type: functional, organism-based; in short: as §1
[7] = Cytotoxicity against PHA-activated T-cells (unknown origin) assessed as inhibition of IL-2 induced cell proliferation measured after 72 hrs by MTS assay; type: toxicity, cell-based
Cytochrome P450 1A2 = target: T1, Cytochrome P450 1A2 (Homo sapiens, UniProt P05177); experiment: Inhibition of CYP1A2 (unknown origin); type: ADME
T1 sequence (P05177 whole entry): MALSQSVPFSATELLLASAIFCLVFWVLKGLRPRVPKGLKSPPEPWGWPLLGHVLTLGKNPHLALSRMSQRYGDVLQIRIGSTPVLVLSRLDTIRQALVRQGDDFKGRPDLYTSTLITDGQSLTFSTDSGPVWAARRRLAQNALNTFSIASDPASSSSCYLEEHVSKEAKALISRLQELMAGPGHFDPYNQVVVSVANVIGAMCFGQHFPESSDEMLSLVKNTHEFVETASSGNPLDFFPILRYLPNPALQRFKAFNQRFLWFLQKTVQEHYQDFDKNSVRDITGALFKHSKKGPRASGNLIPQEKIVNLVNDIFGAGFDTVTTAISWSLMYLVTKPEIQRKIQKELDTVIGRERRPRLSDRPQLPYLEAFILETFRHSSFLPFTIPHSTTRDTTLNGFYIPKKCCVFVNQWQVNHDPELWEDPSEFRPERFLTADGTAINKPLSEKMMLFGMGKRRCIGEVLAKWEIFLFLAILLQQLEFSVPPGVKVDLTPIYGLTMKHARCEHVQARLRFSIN

Cytochrome P450 2C9 = Cytochrome P450 2C9 (Homo sapiens, UniProt P11712); experiment: Inhibition of CYP2C9 (unknown origin); type: ADME
Cytochrome P450 2D6 = Cytochrome P450 2D6 (Homo sapiens, UniProt P10635); experiment: Inhibition of CYP2D6 (unknown origin); type: ADME
Cytochrome P450 3A4 [8] = target: T2, Cytochrome P450 3A4 (Homo sapiens, UniProt P08684); experiment: Inhibition of CYP3A4 (unknown origin) using BFC as substrate; type: ADME
Cytochrome P450 2C8 = target: T3, Cytochrome P450 2C8 (Homo sapiens, UniProt P10632); experiment: Inhibition of CYP2C8 (unknown origin); type: ADME
T3 sequence (P10632 whole entry): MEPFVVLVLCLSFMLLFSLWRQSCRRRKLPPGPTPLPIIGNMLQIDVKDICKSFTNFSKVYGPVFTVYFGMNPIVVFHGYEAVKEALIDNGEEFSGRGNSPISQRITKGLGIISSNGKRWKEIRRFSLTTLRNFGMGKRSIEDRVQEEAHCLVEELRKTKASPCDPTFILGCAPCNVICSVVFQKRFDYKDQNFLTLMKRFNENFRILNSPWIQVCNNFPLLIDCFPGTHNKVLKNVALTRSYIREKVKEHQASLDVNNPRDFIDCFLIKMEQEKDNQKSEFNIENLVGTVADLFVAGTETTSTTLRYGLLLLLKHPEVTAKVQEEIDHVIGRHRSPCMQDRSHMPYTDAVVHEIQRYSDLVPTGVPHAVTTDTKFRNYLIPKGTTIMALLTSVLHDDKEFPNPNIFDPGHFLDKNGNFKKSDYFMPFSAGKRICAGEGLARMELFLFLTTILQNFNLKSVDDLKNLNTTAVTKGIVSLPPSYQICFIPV

Cytochrome P450 3A4 [9] = target: T2, Cytochrome P450 3A4; experiment: Inhibition of CYP3A4 (unknown origin) using BFC as substrate preincubated with compound followed by substrate addition at 30 mins; type: ADME

T2 sequence (P08684 whole entry): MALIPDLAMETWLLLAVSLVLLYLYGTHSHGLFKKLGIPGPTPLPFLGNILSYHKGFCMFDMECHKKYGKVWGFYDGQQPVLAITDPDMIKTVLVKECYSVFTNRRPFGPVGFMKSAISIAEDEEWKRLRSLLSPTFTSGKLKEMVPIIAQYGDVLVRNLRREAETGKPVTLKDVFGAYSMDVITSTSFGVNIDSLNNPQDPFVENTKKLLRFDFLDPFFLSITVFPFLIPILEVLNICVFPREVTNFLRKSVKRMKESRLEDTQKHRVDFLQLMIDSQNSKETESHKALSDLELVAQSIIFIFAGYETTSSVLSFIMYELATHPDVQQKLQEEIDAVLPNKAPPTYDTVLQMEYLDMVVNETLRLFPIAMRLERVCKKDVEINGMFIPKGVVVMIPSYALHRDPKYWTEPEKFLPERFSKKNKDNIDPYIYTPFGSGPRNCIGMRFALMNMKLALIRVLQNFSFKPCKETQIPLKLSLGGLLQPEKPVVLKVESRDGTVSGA
Cytochrome P450 2C9, sequence (P11712 whole entry): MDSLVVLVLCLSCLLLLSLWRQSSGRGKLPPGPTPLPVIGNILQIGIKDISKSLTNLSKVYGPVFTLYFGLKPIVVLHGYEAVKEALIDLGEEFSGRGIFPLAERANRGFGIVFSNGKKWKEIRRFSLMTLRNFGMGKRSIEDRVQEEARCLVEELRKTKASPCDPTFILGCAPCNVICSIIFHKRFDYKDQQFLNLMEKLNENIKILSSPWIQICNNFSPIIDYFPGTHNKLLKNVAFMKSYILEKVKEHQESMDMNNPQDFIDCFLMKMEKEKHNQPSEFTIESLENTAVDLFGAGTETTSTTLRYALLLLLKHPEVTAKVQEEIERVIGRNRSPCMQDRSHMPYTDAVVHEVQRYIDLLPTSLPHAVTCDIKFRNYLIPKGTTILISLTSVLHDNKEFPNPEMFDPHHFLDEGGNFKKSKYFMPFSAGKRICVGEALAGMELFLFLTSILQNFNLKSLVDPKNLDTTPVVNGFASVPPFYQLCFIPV
Cytochrome P450 2D6, sequence (P10635 whole entry): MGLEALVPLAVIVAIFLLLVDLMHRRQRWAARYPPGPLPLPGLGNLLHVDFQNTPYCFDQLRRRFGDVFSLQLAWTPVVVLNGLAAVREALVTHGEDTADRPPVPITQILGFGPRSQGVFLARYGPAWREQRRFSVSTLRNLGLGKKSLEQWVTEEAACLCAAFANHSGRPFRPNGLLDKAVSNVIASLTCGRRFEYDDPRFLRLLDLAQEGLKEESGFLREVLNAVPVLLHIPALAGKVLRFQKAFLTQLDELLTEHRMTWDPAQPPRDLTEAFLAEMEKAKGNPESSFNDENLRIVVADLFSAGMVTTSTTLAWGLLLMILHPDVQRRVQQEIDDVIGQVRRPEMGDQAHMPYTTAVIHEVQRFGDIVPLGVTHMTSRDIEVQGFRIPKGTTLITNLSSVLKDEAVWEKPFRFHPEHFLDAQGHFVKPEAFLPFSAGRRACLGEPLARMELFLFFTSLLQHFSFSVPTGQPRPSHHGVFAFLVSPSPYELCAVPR
Voltage-gated inwardly rectifying potassium channel KCNH2, sequence (Q12809 whole entry): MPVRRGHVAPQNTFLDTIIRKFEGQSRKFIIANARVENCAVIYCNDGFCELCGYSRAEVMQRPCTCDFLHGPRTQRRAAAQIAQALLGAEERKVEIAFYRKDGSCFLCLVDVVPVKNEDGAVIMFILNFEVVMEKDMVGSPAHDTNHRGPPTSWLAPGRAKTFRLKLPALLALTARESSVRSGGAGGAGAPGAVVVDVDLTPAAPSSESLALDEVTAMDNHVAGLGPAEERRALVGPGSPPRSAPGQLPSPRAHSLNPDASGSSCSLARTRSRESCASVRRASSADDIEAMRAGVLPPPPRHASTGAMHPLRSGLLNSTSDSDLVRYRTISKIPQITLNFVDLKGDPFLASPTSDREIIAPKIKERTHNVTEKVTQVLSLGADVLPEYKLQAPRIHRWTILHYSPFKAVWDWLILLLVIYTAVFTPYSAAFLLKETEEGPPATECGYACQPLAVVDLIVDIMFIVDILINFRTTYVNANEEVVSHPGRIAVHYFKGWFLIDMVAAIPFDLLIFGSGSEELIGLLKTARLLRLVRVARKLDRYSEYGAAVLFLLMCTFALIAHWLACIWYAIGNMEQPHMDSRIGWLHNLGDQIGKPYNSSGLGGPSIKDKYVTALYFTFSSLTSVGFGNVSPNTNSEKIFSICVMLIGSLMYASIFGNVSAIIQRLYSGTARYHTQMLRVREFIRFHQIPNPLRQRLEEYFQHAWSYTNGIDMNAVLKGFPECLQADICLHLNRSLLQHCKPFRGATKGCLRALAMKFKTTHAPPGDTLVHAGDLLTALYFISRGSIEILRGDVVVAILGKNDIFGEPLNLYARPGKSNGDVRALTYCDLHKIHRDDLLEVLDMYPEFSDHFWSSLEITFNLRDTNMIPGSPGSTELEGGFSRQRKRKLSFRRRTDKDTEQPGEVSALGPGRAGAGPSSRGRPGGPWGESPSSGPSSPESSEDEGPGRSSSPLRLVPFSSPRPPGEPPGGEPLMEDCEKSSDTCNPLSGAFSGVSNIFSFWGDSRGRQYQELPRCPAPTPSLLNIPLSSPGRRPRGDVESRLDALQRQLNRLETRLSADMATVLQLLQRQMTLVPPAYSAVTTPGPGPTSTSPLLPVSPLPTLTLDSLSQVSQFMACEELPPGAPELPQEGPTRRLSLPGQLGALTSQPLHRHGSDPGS

remaining at 10 min, 0.5 µM [1]: 86% | half-life [3]: 6.9 h | clearance [4]: 22 mL/min/kg | IC50 (Cytochrome P450 1A2): > 20 µM | IC50 (Cytochrome P450 2C9): > 20 µM | IC50 (Cytochrome P450 2D6): > 20 µM | IC50 (Cytochrome P450 3A4 [8]): > 20 µM | IC50 (Cytochrome P450 2C8): > 20 µM | IC50 (Cytochrome P450 3A4 [9]): > 20 µM
SMILES: CCC[C@@H](CCO)Nc1nc(N)nc2cnn(Cc3ncc(C4CCN(C5CCOCC5)CC4)cc3OC)c12
IC50 [2]: > 50 µM | Activity (Mus musculus): Active | Activity (CT26 [5]): Active | Activity (CT26 [6]): Active | IC50 at 72 h [7]: > 25 µM
